# CHOP inhibitor: CHOP inhibition in unfolded protein response; CHO-K1 CHOP-promoter luciferase, tunicamycin-induced, 15-18 h; inhibition, % at 10 µM; hit rate 3.8% among 220,000; AID 2732;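 active = compounds that reduced the stress-induced luciferase reporter signal by more than about 70% of percent inhibition, limit read from the data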;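 note: 0% = tunicamycin plus vehicle and 100% = wells without tunicamycin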
# MDM2 E3 inh: blocks human Mdm2 ubiquitin ligase activity. Q00987. cell-based MDM2 ubiquitination luciferase reporter, 2 h; 0 = plate control, 100 = twice control, blank-subtracted. signal enhancement, % at 5 µM. hit rate 0.11% among 210,000;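 active = signal enhancement of 30% or more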;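 note: luminescence tracks abundance of the self-degrading MDM2-luciferase fusion protein; higher signal means inhibition of MDM2 E3 ligase activity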
# Target sequence (Q00987 whole entry, looked up, the tested form may be a part): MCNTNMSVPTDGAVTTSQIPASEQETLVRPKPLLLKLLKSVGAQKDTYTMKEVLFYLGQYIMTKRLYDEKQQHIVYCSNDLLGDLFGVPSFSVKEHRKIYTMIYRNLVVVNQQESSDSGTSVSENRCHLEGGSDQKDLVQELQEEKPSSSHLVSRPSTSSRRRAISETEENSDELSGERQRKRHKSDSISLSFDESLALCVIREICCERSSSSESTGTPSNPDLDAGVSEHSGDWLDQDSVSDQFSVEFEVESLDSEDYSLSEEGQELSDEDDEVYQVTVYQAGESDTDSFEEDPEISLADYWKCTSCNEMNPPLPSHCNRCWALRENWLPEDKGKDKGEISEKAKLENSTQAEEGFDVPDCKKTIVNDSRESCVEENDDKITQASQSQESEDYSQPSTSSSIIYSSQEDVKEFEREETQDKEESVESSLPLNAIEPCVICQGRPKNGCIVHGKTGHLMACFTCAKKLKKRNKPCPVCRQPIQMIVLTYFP
#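 Timing – 2 h compound exposure at 37 °C · Assay system – mammalian cells stably expressing self-ubiquitinating, self-degrading MDM2 E3–luciferase fusion · Amount – 2000 cells seeded into each well · Measure – % luminescence enhancement versus blank-corrected plate control mean · Measured by – SteadyLite luminescence, 15 min reagent step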
# S1P3 antag: blocks the human S1P3 receptor; CHO S1P3 NFAT-BLA reporter, FRET fluorescence, antagonist mode; inhibition, % at 4.98 µM; hit rate 0.27% among 170,000; AID 485;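 active = inhibition above the plate cutoff, the mean inhibition of test wells on that plate plus 3 SD, cut at about 28% in these data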;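 note: cells challenged with S1P at its EC80 of 0.8 µM; blue over green emission ratio from cleaved BLA substrate after 4 h stimulation; 0% = S1P-stimulated wells and 100% = unstimulated DMSO-only wells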
# Hsp70 activator: Hsp70 transcriptional activation, primary screen; HeLa Hsp70 promoter luciferase reporter, luminescence; scaled: vehicle 0, proteasome-inhibitor control 100%; activation, % at 10 µM; hit rate 0.04% among 200,000;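 active = activation above the mean across all tested compounds plus 3 SD, cutoff set per campaign, cut at about 5.5% in these data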;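 note: 100% = MG132 at 30 µM as the positive control and 0% = DMSO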
# * hit, by the source's call; x = no result shown. Only some compounds are listed: those with a hit (about 4% of all), similar ones and a draw of the others.
SMILES,CHOP inhibitor,MDM2 E3 inh,S1P3 antag,Hsp70 activator
CCOc1ccc(N2C(=O)CC(SC(=NC)Nc3cccc(F)c3)C2=O)cc1 (configuration not stated),9.4,-32.6,-24.3,-0.2
O=C(Nc1ccc2c(c1)CCC2)c1cc(S(=O)(=O)Nc2ccc(F)cc2)c(Cl)cc1Cl,78.2*,25.6,-8.0,-0.3
O=CNC1CCCc2c1[nH]c1ccc(Cl)cc21 (configuration not stated),22.6,-2.5,-4.7,-0.5
COc1ccc([N+](=O)[O-])cc1NC(=S)NC(NC(=O)C(c1ccccc1)c1ccccc1)C(Cl)(Cl)Cl (configuration not stated),72.8*,-3.1,x,-0.1
CN1/C(=C\C(=O)Nc2ccc(Br)cc2)C(C)(C)c2ccccc21,82.1*,2.5,6.9,0.0
O=C1/C(=C\c2ccco2)CCC/C1=C\c1ccco1,87.4*,-2.6,6.8,-0.2
Cc1ccc(N2C(=O)C3C4C=CC(CNC(=S)N5CCN(c6cccc(C)c6)C(C)C5)(O4)C3C2=O)cc1 (configuration not stated),92.4*,-2.4,-11.5,-0.1
COc1ccc(NS(=O)(=O)c2ccc3c(c2)Cc2ccccc2-3)cn1,95.0*,-16.9,-33.2,-0.1
Cc1ccc2c(c1)C(c1ccc([N+](=O)[O-])cc1)=NNC(c1ccc(Br)cc1)=N2,94.0*,-11.8,1.6,0.0
Cc1ccc2c(c1)-c1[nH]c(=S)ncc1CS2,16.8,-9.8,-19.4,0.0
C=CCNC(=O)/C(C#N)=C\c1cc(Cl)c(O)c(OCC)c1,-1.2,-11.9,-8.9,-0.2
COC(=O)c1ccc(N2CCC(c3cc(-c4ccc(OC)cc4)n[nH]3)CC2)c([N+](=O)[O-])c1,78.8*,-5.7,x,0.1
O=C1COc2ccc(N3C(=O)C=CC3=O)cc2N1,95.2*,-3.0,7.7,-0.2
COc1ccccc1NC(=S)N1CCN(C(=O)C2CCCO2)CC1 (configuration not stated),7.8,-6.5,-9.4,0.4
O=C(CSc1nnnn1-c1ccccc1)Nc1nsc(-c2ccccc2)n1,-153.1,-18.9,-27.3,-0.4
S=c1[nH]nc(CSc2nc3ccccc3s2)n1C1CCCCC1,87.4*,-16.1,x,-0.2
O=C(Nc1cccc(C(F)(F)F)c1)C(Sc1ncnc2ccccc12)c1ccccc1 (configuration not stated),76.2*,-11.2,-8.3,-0.3
COc1ccccc1OCCCCN1CCN(c2ccccc2OC)CC1,-9.1,-7.0,x,-0.2
Cc1ccc(-c2c(C#N)c(N)nc3c2CCCCC3)cc1,47.2,-17.8,x,-0.3
O=C(NN=C1CCCC1)C1COc2ccccc2O1 (configuration not stated),17.8,-14.6,-7.4,0.1
CCSc1nnc(NC(=O)C2CCN(S(=O)(=O)c3c(C)c(C)cc(C)c3C)CC2)s1,77.9*,2.2,-9.2,-0.2
COc1ccccc1-c1c(C)nn2c(N3CCN(Cc4ccccc4)CC3)cc(C)nc12,92.5*,-4.1,x,-0.4
Cc1ccc(C)c(S(=O)(=O)N/N=C/c2cccnc2)c1,72.0*,-5.8,-8.6,-0.2
O=C(NNc1c2ccccc2nc2ccccc12)c1cccc(O)c1,17.0,-19.6,-1.2,-0.3
Cc1cccc(C)c1NC(=O)C(NS(=O)(=O)c1cccs1)c1ccccc1 (configuration not stated),-5.3,7.9,-0.8,0.2
SMILES,CHOP inhibitor,MDM2 E3 inh,S1P3 antag,Hsp70 activator
Cc1ccc2oc(C(Cl)(Cl)Cl)cc(=O)c2c1,64.1,-1.2,x,0.0
CCOC(=O)c1ccccc1NC(=O)c1ccc(NS(C)(=O)=O)cc1,80.5*,-6.6,-26.3,-0.3
CNS(=O)(=O)c1ccc2nc(NC(=O)/C=C/c3ccco3)sc2c1,-3.6,-9.7,-13.1,0.4
COc1ccc2cc3c(N)nn(C(=O)C4CCC(C(C)(C)C)CC4)c3nc2c1 (configuration not stated),67.0,x,2.1,-0.1
Cc1sc2ncn3cnnc3c2c1C,1.8,-23.4,1.6,0.0
CC1CCCCN1c1ncnc(N)c1[N+](=O)[O-] (configuration not stated),37.9,-19.2,-8.7,-0.3
O=C(Nc1nc2ccccc2s1)C1CCN(S(=O)(=O)c2cc([N+](=O)[O-])ccc2Cl)CC1,82.6*,x,26.3,x
CCOc1c(OC(C)=O)ccc(/C=C/c2ccc3cccc(OC(C)=O)c3n2)c1[N+](=O)[O-],22.0,-4.9,x,-0.2
Cc1cc(Cl)c(S(=O)(=O)N2CCCCCC2)cc1OCC(=O)NC1CCCCC1,91.5*,-7.8,x,-0.1
COc1ccc(Br)cc1C(=O)N/N=C/c1ccc([N+](=O)[O-])cc1,100.0*,-13.0,-5.0,-0.3
CCCC(=O)N(C1CC(C)C(C#N)(C#N)C1(C#N)C#N)N(C)C (configuration not stated),-80.3,-8.2,22.1,x
O=C(Nc1ccc(S(=O)(=O)N2CCCCC2)cc1)c1ccc(CN2CCc3ccccc3C2)cc1,79.9*,-12.1,x,0.9
C/C(=N\NC(=O)NC1CCCCC1)c1ccco1,-4.2,-24.9,-17.7,-0.2

# Screening results deposited in PubChem by several laboratories.
